# Reference: PubChem BioAssay
# The source made the active and inactive calls.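 Rule for the calls, unless noted: active = viability at or under a set limit in both replicates, limit being median viability minus 3 SD (cut at about 48% in these data, passing the limit was not always enough); inconclusive = at or under the limit in just one replicate; inactive = at or above the limit in both replicates.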
# Legend:
# [1] = Her2 expression decrease, cell viability multiplex – SKBR3 breast tumor cells, AlphaScreen, ATP viability, primary screen (AID 461;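 active = Her2 level under about 52% in both replicate screens, with viability over 70% of control, limit read from the data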;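 for Her2 level: lower value means less Her2 protein in the cells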;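 for viability: percent of carrier control wells set as 100% viability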); conditions: SKBR3 Her2 protein level, 18-24 h, measured here: SKBR3 viability, ATP luminescence, at 10 µM
# [2] = molecular target: Receptor tyrosine-protein kinase erbB-2 (Homo sapiens) (UniProt P04626); test: as above; conditions: 18-24 h, at 10 µM, stronger effect = lower value
# Sequence of Receptor tyrosine-protein kinase erbB-2 (Homo sapiens) (P04626 whole entry, looked up): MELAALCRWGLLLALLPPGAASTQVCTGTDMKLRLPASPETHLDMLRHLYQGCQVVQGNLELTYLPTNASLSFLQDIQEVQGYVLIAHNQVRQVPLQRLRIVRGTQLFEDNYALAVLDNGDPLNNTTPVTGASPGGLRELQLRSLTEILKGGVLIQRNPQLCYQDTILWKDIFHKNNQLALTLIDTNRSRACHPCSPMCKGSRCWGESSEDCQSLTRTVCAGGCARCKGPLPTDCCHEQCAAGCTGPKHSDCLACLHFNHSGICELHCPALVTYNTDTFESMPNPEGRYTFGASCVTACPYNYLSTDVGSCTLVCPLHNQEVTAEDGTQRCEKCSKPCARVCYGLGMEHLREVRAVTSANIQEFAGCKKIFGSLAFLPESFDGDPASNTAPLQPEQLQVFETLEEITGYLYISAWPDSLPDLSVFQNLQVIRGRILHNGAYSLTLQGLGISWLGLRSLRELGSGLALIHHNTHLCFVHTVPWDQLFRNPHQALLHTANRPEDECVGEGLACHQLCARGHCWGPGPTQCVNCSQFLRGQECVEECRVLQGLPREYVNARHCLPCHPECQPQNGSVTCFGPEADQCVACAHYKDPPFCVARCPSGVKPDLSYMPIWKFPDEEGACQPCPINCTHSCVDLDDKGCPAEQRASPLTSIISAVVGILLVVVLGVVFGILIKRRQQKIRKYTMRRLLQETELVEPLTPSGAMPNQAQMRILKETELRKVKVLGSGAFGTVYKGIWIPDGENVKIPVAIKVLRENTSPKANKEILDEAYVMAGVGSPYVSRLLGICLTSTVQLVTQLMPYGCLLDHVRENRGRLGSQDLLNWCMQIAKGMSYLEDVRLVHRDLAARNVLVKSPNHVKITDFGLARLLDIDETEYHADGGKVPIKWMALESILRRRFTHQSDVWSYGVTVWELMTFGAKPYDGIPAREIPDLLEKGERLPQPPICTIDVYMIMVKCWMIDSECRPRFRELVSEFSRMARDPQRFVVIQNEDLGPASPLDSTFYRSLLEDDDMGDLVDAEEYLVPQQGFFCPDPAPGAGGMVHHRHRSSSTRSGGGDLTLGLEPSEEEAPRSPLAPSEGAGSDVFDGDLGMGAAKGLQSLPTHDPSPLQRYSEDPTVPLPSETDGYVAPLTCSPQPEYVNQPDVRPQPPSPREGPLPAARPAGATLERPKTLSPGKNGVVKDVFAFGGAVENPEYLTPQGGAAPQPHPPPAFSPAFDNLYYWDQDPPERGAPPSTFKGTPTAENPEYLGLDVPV
# [3] = reduced viability of SK-BR-3 breast cancer cells – cell-based, 24 h, human, pilot screen (AID 572;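 active = viability at or below 10% of carrier control in both of two separate runs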;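 note: compound exposure lasted between 18 and 24 h rather than exactly 24 h; 100% = carrier-treated control wells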); conditions: SK-BR-3 viability, CellTiter-Glo luminescence, at 10 µM, stronger effect = lower value
# [4] = HUVEC growth inhibition – cell-based, human, primary screen (AID 575;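 active = viability at or below 30% in both replicate assays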;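 note: 100% = median of untreated cell wells with 0.1% DMSO on each plate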); conditions: HUVEC proliferation, CellTiter-Glo luminescence, 72 h; at 10 µM; stronger effect = lower value
# In short: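 Test system: HUVEC primary cells. Quantity: 1250 endothelial cells in each well. Dosing: single-point 10 µM, DMSO 0.1% final. Incubation: 72 h treatment at 37 °C. Measured by: CTG luminescence. Control set: DMSO cell controls and MePR drug controls. Plate: collagen-coated 384-well format.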
# [5] = H69AR cell proliferation blockers – human, duplicate replicates, primary screen (AID 580); conditions: H69AR lung tumor cells viability, ATP luminescence, 72 h; at 10 µM; stronger effect = lower value;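 note: 100% = mean luminescence of untreated wells and 0% = no signal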
# [6] = MRP1 drug-resistance reversers in H69AR cells – cell-based, doxorubicin co-treatment, pilot screen (AID 601;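 active = viability loss from added drug above about 55%, and viability with drug at most 40%, in both replicates, limit read from the data, passing the limit was not always enough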); conditions: CellTiter-Glo, 72 h, at 10 µM; for differential viability (reversal): stronger effect = higher value
# [7] = yeast transport mutant growth inhibition pilot in 384-well plates, post-Golgi transport modulator project (AID 636; in the data active = inhibition above about 31%); conditions: absorbance 615 nm, about 18 h, stronger effect = higher value
# [8] = growth suppression of yeast trafficking mutant, preliminary HTS, modulators of trafficking downstream of Golgi apparatus project, 1536-format plate, OD 615 nm (AID 637; in the data active = inhibition above about 30%); conditions: yeast transport mutant growth, absorbance 615 nm, 18 h; stronger effect = higher value
# [9] = H69AR cells + 2 uM doxorubicin, measured here: viability with 2 uM doxorubicin, stronger effect = lower value
# [10] = H69AR cells, compound alone cytotoxicity
SMILES,viability [1],Her2 level [2],viability [3],viability [4],viability [5],differential viability (reversal) ([6]; H69AR cells + 2 uM doxorubicin),"viability [6, 9]","viability [6, 10]",inhibition [7],inhibition [8]
O=C(CN1CCCN(S(=O)(=O)c2ccc(Br)cc2)CC1)Nc1ccc2cn[nH]c2c1,106%,109% (inactive),106% (inactive),73.1% (inactive),7.15% (active),-13.3% (inactive),20.5%,7.15%,-2.37% (inactive),2.79% (inactive)
O=C(NCc1ccccc1)C1CCN(S(=O)(=O)N2CCCCCC2)CC1,85%,106% (inactive),85% (inactive),109% (inactive),96.7% (inactive),3.6% (inactive),93.1%,96.7%,6.49% (inactive),-6.23% (inactive)
CCn1c(SCC(=O)Nc2ccc(C(C)=O)cc2)nc2ccccc21,90%,77% (inactive),90% (inactive),57% (inactive),83.1% (inactive),-3.56% (inactive),86.7%,83.1%,-1.45% (inactive),-3.45% (inactive)
COc1ccccc1C(=O)Nc1ccc(S(=O)(=O)N2CCCC2)cc1,95.5%,76.5% (inactive),95.5% (inactive),81.9% (inactive),94.5% (inactive),16.2% (inactive),78.4%,94.5%,-4.93% (inactive),0.49% (inactive)
CCCOc1ccc(OCCSc2ncccn2)cc1,97%,91% (inactive),97% (inactive),99.6% (inactive),102% (inactive),18.8% (inactive),83.1%,102%,-6.67% (inactive),-0.79% (inactive)
COc1ccc(Br)cc1CNC(=O)C1CCCN(S(C)(=O)=O)C1 (stereo not given),78%,104% (inactive),78% (inactive),94.7% (inactive),88.4% (inactive),6.26% (inactive),82.2%,88.4%,0.9% (inactive),10.2% (inactive)
Cc1cc(C)c2nc(N)sc2c1,95.5%,108% (inactive),95.5% (inactive),105% (inactive),103% (inactive),16.9% (inactive),85.8%,103%,-6.62% (inactive),-3.33% (inactive)
COC(=O)C1=C(C)C(c2cccs2)NC(=O)N1C (stereo not given),92.5%,86.5% (inactive),92.5% (inactive),102% (inactive),95.3% (inactive),10.1% (inactive),85.2%,95.3%,-6.13% (inactive),1.48% (inactive)
CCOC(=O)C(NC(=O)c1ccccc1)(Nc1cc(C)on1)C(F)(F)F (stereo not given),106%,90.5% (inactive),106% (inactive),101% (inactive),97.7% (inactive),11.1% (inactive),86.6%,97.7%,-0.93% (inactive),-1.61% (inactive)
Cc1sc(NC(=O)CSc2nc(N)n(CC(=O)c3ccccc3)n2)c(C#N)c1C,103%,106% (inactive),103% (inactive),103% (inactive),90.4% (inactive),-0.79% (inactive),91.2%,90.4%,-3.65% (inactive),-6.83% (inactive)
Oc1ccc2cccnc2c1,94.5%,108% (inactive),94.5% (inactive),107% (inactive),106% (inactive),5.68% (inactive),100%,106%,-4.8% (inactive),-8.41% (inactive)
COC(=O)c1ccccc1NS(=O)(=O)c1ccc(F)cc1,120%,83.5% (inactive),120% (inactive),104% (inactive),102% (inactive),13.1% (inactive),88.4%,102%,-7.26% (inactive),-3.49% (inactive)
Cc1ccc(S(=O)(=O)NCCN2CCOCC2)cc1C,88.5%,93% (inactive),88.5% (inactive),91.7% (inactive),86.1% (inactive),-5.21% (inactive),91.3%,86.1%,-0.52% (inactive),-1.11% (inactive)
CCOC(=O)C1=C(C)Nc2ncnn2C1c1cc(OC)ccc1OC (stereo not given),92.5%,84.5% (inactive),92.5% (inactive),84.6% (inactive),81.8% (inactive),0.51% (inactive),81.3%,81.8%,-6.22% (inactive),1.17% (inactive)
CCOC(=O)CSc1nc2cccnc2n1-c1ccc(F)cc1,108%,117% (inactive),108% (inactive),103% (inactive),102% (inactive),9.83% (inactive),92.4%,102%,-4.8% (inactive),-8.1% (inactive)
CCOc1ccc(C2C(C#N)=C(N)Oc3cc(C)n(CCN(C)C)c(=O)c32)cc1OCC (stereo not given),84%,79.5% (inactive),84% (inactive),90.3% (inactive),101% (inactive),17.7% (inactive),83.3%,101%,-4.32% (inactive),-1.43% (inactive)
COc1ccc(C2=NO[C@@H]3C(=O)N(c4ccc5c(c4)OCCO5)C(=O)[C@H]23)cc1OC,85%,112% (inactive),85% (inactive),81.7% (inactive),80.3% (inactive),-6.85% (inactive),87.1%,80.3%,2.34% (inactive),-5.08% (inactive)
c1ccc(-c2nnc(OCCN3CCOCC3)c3ccccc23)cc1,112%,118% (inactive),112% (inactive),87.3% (inactive),84.2% (inactive),-5.76% (inactive),89.9%,84.2%,-4.08% (inactive),2.62% (inactive)
c1cc(CNc2ccc3c(c2)OCO3)ccn1,80%,92% (inactive),80% (inactive),70.7% (inactive),90% (inactive),-12.5% (inactive),103%,90%,-5.81% (inactive),-2.13% (inactive)
Cc1ccc(S(=O)(=O)N(CCO)c2cc3c(s2)CCCC3)cc1,114%,94.5% (inactive),114% (inactive),68.6% (inactive),81.9% (inactive),-3.64% (inactive),85.6%,81.9%,-5.32% (inactive),-7.5% (inactive)
O=C(O)c1[nH]nc2c1COc1ccccc1-2,93.5%,92% (inactive),93.5% (inactive),109% (inactive),100% (inactive),7.14% (inactive),93.3%,100%,-0.92% (inactive),2.95% (inactive)
COc1ccccc1N1CCN(Cc2nnnn2CCc2ccccc2)CC1,88%,112% (inactive),88% (inactive),91.5% (inactive),93.2% (inactive),3.56% (inactive),89.7%,93.2%,1.51% (inactive),25.6% (inactive)
COc1ccc(CN(C(=O)c2cccs2)c2nccs2)cc1OC,74%,68.5% (inactive),74% (inactive),90.4% (inactive),94.6% (inactive),-4.98% (inactive),99.6%,94.6%,-4.46% (inactive),-0.98% (inactive)
COCCn1nnnc1CN(CCCN1CCOCC1)Cc1cc2c(C)ccc(C)c2[nH]c1=O,85%,124% (inactive),85% (inactive),98.5% (inactive),68.7% (inactive),-5.44% (inactive),74.1%,68.7%,4.55% (inactive),-7.33% (inactive)
COc1ccc(NC(=O)Nc2cc(C)ccc2OC)cc1,101%,109% (inactive),101% (inactive),96.1% (inactive),93.6% (inactive),-4.12% (inactive),97.7%,93.6%,1.18% (inactive),-3.11% (inactive)
Cc1nc2sc(C(c3cccc(F)c3)N3CCCCC3)c(O)n2n1 (stereo not given),109%,80% (inactive),109% (inactive),95.1% (inactive),99.5% (inactive),10.9% (inactive),88.6%,99.5%,-4.79% (inactive),-4.92% (inactive)
CCn1nc(C(=O)OCC(=O)c2cc(C)n(Cc3cccs3)c2C)c2ccccc2c1=O,93.5%,93% (inactive),93.5% (inactive),84.1% (inactive),83.6% (inactive),-9.39% (inactive),93%,83.6%,-3.2% (inactive),26.6% (inactive)
CCOc1cc(C(=O)N(C)c2ccccc2)cc(OCC)c1OCC,108%,131% (inactive),108% (inactive),96.4% (inactive),89.2% (inactive),-1.49% (inactive),90.7%,89.2%,-5.64% (inactive),-11.3% (inactive)
COC(=O)c1ccc(CSc2nc3c(cnn3-c3ccc(F)cc3)c(=O)[nH]2)o1,99%,101% (inactive),99% (inactive),65.3% (inactive),92.5% (inactive),-4.38% (inactive),96.9%,92.5%,-2.19% (inactive),-1.9% (inactive)
